Screening data (PubChem BioAssay)
The list is not random: actives were taken first. Their share in the collection is about 2.1%.
DENV2 CPE: inhibitors of DENV2 cytopathic effect, primary screen, cell-based, plate reader, single concentration. CPE inhibition, % at 9.99 µM. DENV2-infected cells, cytopathic effect rescue. actives 1.7% (n = 350,000). AID 651640, 2012; in the data active = CPE inhibition above about 20%, passing the limit was not always enough; inconclusive = no clear call, values can overlap the other calls; tested in BHK-21 cells;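 note: 0% = median of neutral control wells and 100% = median of positive control wells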
C2C12 statin: suppressors of statin myotoxicity in C2C12 myotubes, primary screen, cell-based, single point, plate reader; actives 0.78% (n = 330,000); rescue of ATP level, % at 7.49 µM; C2C12 myotubes + simvastatin, ATP luminescence, 48 h; scaled: DMSO 0, geranylgeraniol control 100;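 active = mean ATP rescue above about 67%, or every replicate alone reaching that limit, limit read from the data, passing the limit was not always enough; inconclusive = no clear call, values can overlap the other calls; inactive = mean under the limit and some replicate under it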;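 note: myotubes were challenged with 10 µM simvastatin during compound exposure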
Xi reactivation: activators of inactive X chromosome reactivation, primary screen, imaging, XiGFP fibroblasts, GFP high-content imaging, set 2. activation, % at 7.58 µM. actives 0.055% (n = 360,000). XiGFP mouse fibroblasts, % GFP-positive cells imaging, 3 d; cells co-treated with 5-aza-dC sensitizer; scaled so ellipticine positive control = 100%;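 active = mean normalized replicate activation at least 10% and every replicate at or above 10%; inconclusive = only one of the two criteria met; inactive = mean below 10% and not all replicates reach 10%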;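 note: 0% = median of on-plate neutral control wells and 100% = ellipticine 6 µM median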
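Assay system – SV40-immortalized XiGFP fibroblast cells, line 68-5-11 · Buffer or medium – DMEM supplemented with 5-aza-dC as sensitizing agent · Dosing – one concentration, pinned · Benchmarks – positive control ellipticine, 6 µM final · Times – 3 days compound exposure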
Cneo AK release: Cryptococcus neoformans cell lysis inducers, primary screen, AK release luminescence, single concentration; AID 651654, 2012; C. neoformans lysis, adenylate kinase release luminescence, 4 h; normalised: neutral wells 0, clomiphene wells 100; actives 0.2% (n = 360,000); lysis activity, % at 15 µM;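 active = mean lysis activity across replicates of at least 80%, whatever share of replicates individually reach that level; inactive = mean lysis activity below 80%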
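Assay system: log-phase C. neoformans yeast / Quantity: yeast cell density of 5 × 10^6 cells/mL / Medium: fresh YPD growth medium / Compound: single dose / Timing: static 4 h at 37 °C with compound, 1 h detection / Measured by: adenylate kinase release luminescence / Read-out: lysis from increased AK signal / Benchmarks: Clomiphene as positive lysis control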
Starred values were filed as active, the others as inactive; ? = inconclusive; . = no result given; ! = not confirmed by another sample.

SMILES	DENV2 CPE	C2C12 statin	Xi reactivation	Cneo AK release
C[C@H]1CN([C@@H](C)CO)C(=O)c2cc(NC(=O)Cc3cn(C)c4ccccc34)ccc2O[C@H]1CN(C)S(=O)(=O)c1cn(C)cn1	-3	31	0	-3
COc1cccc(NC(=O)N2[C@@H]3CNC[C@H]2C3c2ccc(-c3cccnc3)cc2)c1 (stereo not given in full)	22*!	.	0	.
COC(=O)c1cc2ccsc2n1Cc1ccccc1F	113*	4	0	1
COc1cc(OC)cc(C(=O)OC/C(O)=C(\C#N)c2nc3ccccc3[nH]2)c1	60*	.	0	1
Cc1noc(C)c1S(=O)(=O)Nc1ccc2c(c1)C(=O)N([C@@H](C)CO)C[C@@H](C)[C@@H](CN(C)C(=O)Nc1ccccc1)OCCCC[C@@H](C)O2	95*	.	0	-4
Cc1noc(C)c1NC(=O)Nc1ccc2c(c1)CC(=O)N([C@@H](C)CO)C[C@H](C)[C@@H](CN(C)S(=O)(=O)c1c(C)noc1C)O2	-8	-20	0	-2
COc1ccccc1-c1ccc([C@@H]2[C@@H](C#N)N(C(=O)C3CCCCC3)[C@@H]2CO)cc1	-8	14	0	1
C[C@@H]1CCCCO[C@H](CN(C)C(=O)C2CCCCC2)[C@@H](C)CN([C@@H](C)CO)C(=O)c2cc(NC(=O)Nc3ccc(F)cc3)ccc2O1	47*	.	0	-3
C[C@@H]1CN([C@@H](C)CO)C(=O)c2cccc(NC(=O)c3ccc(-c4nccs4)cc3)c2O[C@@H]1CN(C)Cc1ccc(C(F)(F)F)cc1	1	74*	0	4
CCC(C)SCc1nc2ccccc2[nH]1 (stereo not given)	.	121*	.	.
COc1cccc(S(=O)(=O)N(C)C[C@H]2Oc3ncc(C#CC(C)C)cc3C(=O)N([C@@H](C)CO)C[C@@H]2C)c1	-3	0	-1	-3
COc1ccc([Si](C)(C)[C@@H]2[C@@H](CC(=O)N3Cc4ccccc4C[C@H]3CO)O[C@]3(C(=O)N(C)c4c(Br)cc(C)cc43)[C@H]2C)cc1	21*	.	.	-3
C/C=C/c1ccc([C@@H]2[C@@H](CNC(=O)C3CC3)N(C(=O)CC)[C@H]2CO)cc1	26*	1	0	93*
CCOC(=O)c1c(SCCN2CCCCC2)n(-c2ccccc2)c(=S)n(-c2ccccc2)c1=O	23*	.	0	.
O=C(CSc1nc2ccccc2[nH]1)Nc1ccc2c(c1)OCCO2	.	117*	.	-7
COCC(=O)N1CCCCN2[C@H](CO)[C@H](c3ccc(C#Cc4ccccc4)cc3)[C@H]2C1	2	5	0	-3
COc1ccc(N2C(=O)CSC23C(=O)N2c4c(cccc43)C(C)=CC2(C)C)cc1 (stereo not given)	0	42	.	23
C[C@@H]1CCCCO[C@@H](CN(C)C(=O)c2ccccc2)[C@H](C)CN([C@H](C)CO)C(=O)c2cc(NS(=O)(=O)c3ccc(Cl)cc3)ccc2O1	-7	.	0	-2
O=C(C[C@@H]1C[C@H]2c3cc(NC(=O)Cc4ccncc4)ccc3O[C@H]2[C@@H](CO)O1)NCCN1CCCCC1	35*	0	0	10
CCC(=O)N1C[C@H](C)[C@@H](OC)CN(C)C(=O)c2cc(NS(C)(=O)=O)ccc2OC[C@H]1C	13	5	0	-1
CO[C@H]1CN(C)C(=O)c2cc(NC(=O)c3ccc(Oc4ccccc4)cc3)ccc2OC[C@@H](C)NC[C@H]1C	26*	-1	0	-4
O=C(NCCN1C(=O)C2C3C=CC(C3)C2C1=O)Nc1cccnc1 (stereo not given)	29*	-1	0	-4
COc1ccccc1S(=O)(=O)N[C@H]1CC[C@@H](CCn2cc(C3CCCCC3)nn2)O[C@H]1CO	5	-1	0	-3
COc1ccc(CN(C)C[C@H]2Oc3ccc(NC(=O)CCC(F)(F)F)cc3CC(=O)N([C@@H](C)CO)C[C@H]2C)cc1	9	2	0	-8
CCCN1C(=O)C(O)(C2CC(=O)CC(C)(C)O2)c2ccccc21 (stereo not given)	.	-5	.	126*
SMILES	DENV2 CPE	C2C12 statin	Xi reactivation	Cneo AK release
CC1=CC(=O)C2=C(C)CC[C@@H]3[C@H](OC(=O)[C@H]3C)[C@@H]12	13	11	0	-2
COCC(=O)Nc1ccc2c(c1)C(=O)N(C)[C@@H]1CC[C@@H](CC(=O)NCC3CC3)O[C@H]1CO2	12	-6	0	-3
C[C@@H]1CCCCO[C@@H](CN(C)Cc2ccc(Cl)c(Cl)c2)[C@H](C)CN([C@H](C)CO)C(=O)c2cc(NS(=O)(=O)c3ccc(F)cc3)ccc2O1	?	.	0	27
C[C@@H]1CN([C@@H](C)CO)C(=O)c2cc(NC(=O)Nc3cccc4ccccc34)ccc2O[C@@H]1CN(C)CC1CCCCC1	9	-11	0	4
FC(F)(F)c1ccccc1CN1CCCc2nc(-c3ccccc3)ccc21	-2	.	0	.
Cc1noc(C)c1NC(=O)Nc1ccc2c(c1)C(=O)N([C@@H](C)CO)C[C@H](C)[C@@H](CN(C)C(=O)CCCN(C)C)OCCCC[C@@H](C)O2	86*	11	0	0
O=C(CCc1nnc(Cc2c[nH]c3ccccc23)o1)NC1CCCC1	6	6	0	6
O=C1N(Cc2ccccc2)Cc2ccccc2[C@H]2OC(c3ccc(OCCCO)cc3)=N[C@@]12Cc1ccccc1	1	.	.	0
CNC[C@@H]1OCCCC[C@H](C)Oc2ccc(NC(=O)NC(C)C)cc2C(=O)N([C@H](C)CO)C[C@H]1C	-2	.	0	117*
CC1(C)CC(NC(=O)COc2ccccc2Cl)CC(C)(C)N1	33*	1	0	-3
O=C(N/N=C/c1ccc(-c2ccccc2Cl)o1)c1ccccc1	.	.	0	.
CCOC(=O)Cn1cc(-c2ccccc2)nn1	.	11	.	.
COCCCNC(=O)c1cccn2c(=O)c3cc4ccccc4cc3nc12	.	182*	.	0
Cc1ccc(S(=O)(=O)N2CC[C@@H]3[C@H]2c2cc(C#Cc4ccc(F)cc4)ccc2N[C@@H]3CO)cc1	29*	7	0	4
C[C@@H]1CN([C@H](C)CO)C(=O)c2cc(NS(=O)(=O)c3ccccc3)ccc2O[C@H]1CN(C)Cc1ccc(C(=O)Nc2ccccc2N)cc1	6	16	0	-6
CCOc1cc(C(=O)N(C)Cc2cc3ccccc3[nH]c2=O)cc(OCC)c1OCC	.	98*	.	9
Cc1noc(C)c1S(=O)(=O)Nc1ccc2c(c1)CC(=O)N([C@H](C)CO)C[C@H](C)[C@@H](CN(C)Cc1ccc(C(=O)Nc3ccccc3N)cc1)O2	40*	.	-1	.
Cc1ccc(C)c(NC(=O)CN2C(=O)C3CC=CCC3C2=O)c1 (stereo not given)	45*	8	0	1
O=S(c1ccc2ccccc2c1)c1cnns1 (stereo not given)	.	124*	.	-3
CC(C)(C)SCCNC(=O)CN(c1ccc(F)cc1)S(=O)(=O)c1ccccc1	0	8	0	210*
COc1cc(C(=O)Oc2ccccc2N)cc(OC)c1OC	.	11	.	92*
